From PubChem
H9c2 TAG inh – inhibitors of triacylglycerol accumulation, primary screen, cell-based, uHTS, fluorescence, H9c2; H9c2 cells, Nile Red lipid (TAG) fluorescence; cells loaded with 200 µM oleic acid; AID 651582, 2012; inhibition, % at 12.5 µM; 230,000 tested, 0.66% active;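 active = pattern-corrected inhibition of lipid staining of at least 50% with the nuclear-stain viability signal not falling by more than 50%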;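 note: 0% = DMSO wells and 100% = triacsin C control wells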
GalR3 antag – GalR3 antagonists in HEK293 cells, primary screen, cell-based, fluorescence readout | 360,000 tested, 0.44% active | HEK293 GalR3-CNG cAMP membrane potential fluorescence; galR3 body fused to GalR1 C-terminus | AID 651719, 2012 | inhibition, % at 3 µM | Galanin receptor type 3 (Homo sapiens), O60755;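 active = inhibition above the screen-wide average plus 3 SD, cut at about 13% in these data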;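 note: forskolin and galanin both at EC90 stimulate the cells; cAMP rise reported by CNG channel membrane potential dye signal; 0% = forskolin plus galanin with DMSO and 100% = forskolin alone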
Calb FLC – C. albicans growth inhibition with fluconazole, primary screen, CaCi-2 strain, Alamar Blue fluorescence. growth inhibition, % (no concentration beside the values). 300,000 tested, 0.57% active. C. albicans CaCi-2 + fluconazole, 48 h;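 active = growth inhibition above about 58% in most replicates, limit read from the data, passing the limit was not always enough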;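 note: all wells also contain fluconazole at 8 µg/ml as a sub-toxic cotreatment; 0% = median of DMSO wells and 100% = median of geldanamycin control wells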
MC4R barr agon – MC4R agonists recruiting beta-arrestin, primary screen, cell-based, luminescence, agonist arm of biased-ligand search | Melanocortin receptor 4 (Homo sapiens), P32245 | U2OS MC4R beta-arrestin complementation; percent of melanotan II response, DMSO zero | activation, % at 8.9 µM | 360,000 tested, 0.98% active | AID 540308, 2011;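 active = activation above a per-plate cutoff, the mean activation of sample wells on that plate plus 3 SD, cut at about 8% in these data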
Efflux pump inh – inhibitors of Candida efflux pumps in yeast, primary screen, S. cerevisiae, Nile Red, multiplex; S. cerevisiae Candida pump triplex; inhibition, % at 10 µM; 330,000 tested, 0.44% active;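 active = plate passing quality check with inhibition over a set limit, or well fluorescence over plate mean plus 4 SD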;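 note: Nile Red retained in pooled yeast measured as flow cytometry median fluorescence; 0% = buffer negative control and 100% = Enniatin B positive control; higher means more Nile Red kept so more efflux inhibition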
MC4R antagonist – MC4R antagonists of cAMP signaling, primary screen, cell-based, TR-FRET, antagonist arm of biased-ligand search | Melanocortin receptor 4 (Homo sapiens), P32245 | MC4R-expressing cells, MTII-stimulated cAMP, LANCE TR-FRET | inhibition, % at 6.5 µM | 360,000 tested, 0.48% active;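 active = inhibition above its plate's cutoff, the mean of tested wells on that plate plus 3 SD, cut at about 29% in these data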;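 note: 0% = Melanotan II alone and 100% = Melanotan II plus saturating MCL0020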
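System: U2OS-MC4R stable cell line; Technique: Eu-cAMP/anti-cAMP TR-FRET, emission 671 nm; Repeats: single well per compound; Also added: Melanotan II; Dosing: one concentration, 6.5 µM nominal; Schedule: 30-min compound, 1-h challenge, 1-h detection, room temperature.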
MC4R barr conf – MC4R beta-arrestin agonists, retest, confirmation, cell-based, luminescence, U2OS; shares compounds with MC4R barr agon; U2OS MC4R beta-arrestin recruitment; scaled DMSO 0%, Melanotan II 100%; activation, % at 8.9 µM; 2,400 tested, 31% active; AID 602192, 2012;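 active = mean activation across replicates above the hit cutoff set in the earlier primary screen, cut at about 8% in these data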
MOR DOR agonist – agonists of MOR-DOR heterodimerization, counter-screen for MC4R biased agonist project, cell-based, luminescence; shares compounds with MC4R barr agon; U2OS PathHunter beta-arrestin, beta-gal luminescence; percent of deltorphin B response, DMSO zero; activation, % at 9.2 µM; 2,400 tested, 5.8% active; AID 602194, 2012;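 active = mean activation across replicates exceeds the hit threshold derived in the earlier primary screen, cut at about 18% in these data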;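 note: 100% = deltorphin B at 0.9 µM final and 0% = DMSO alone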
Target sequence (P35372 whole entry, looked up): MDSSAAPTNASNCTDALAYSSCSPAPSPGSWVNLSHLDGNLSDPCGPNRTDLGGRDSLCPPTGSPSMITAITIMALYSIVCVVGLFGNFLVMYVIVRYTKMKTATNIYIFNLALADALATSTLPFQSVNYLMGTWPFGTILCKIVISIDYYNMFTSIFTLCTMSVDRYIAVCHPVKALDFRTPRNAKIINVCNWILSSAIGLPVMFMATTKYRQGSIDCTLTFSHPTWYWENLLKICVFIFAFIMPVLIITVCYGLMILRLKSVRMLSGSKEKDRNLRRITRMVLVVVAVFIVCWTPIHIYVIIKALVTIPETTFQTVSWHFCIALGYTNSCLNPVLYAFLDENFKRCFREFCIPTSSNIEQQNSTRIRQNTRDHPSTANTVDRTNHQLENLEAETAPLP
Target sequence (P41143 whole entry, looked up): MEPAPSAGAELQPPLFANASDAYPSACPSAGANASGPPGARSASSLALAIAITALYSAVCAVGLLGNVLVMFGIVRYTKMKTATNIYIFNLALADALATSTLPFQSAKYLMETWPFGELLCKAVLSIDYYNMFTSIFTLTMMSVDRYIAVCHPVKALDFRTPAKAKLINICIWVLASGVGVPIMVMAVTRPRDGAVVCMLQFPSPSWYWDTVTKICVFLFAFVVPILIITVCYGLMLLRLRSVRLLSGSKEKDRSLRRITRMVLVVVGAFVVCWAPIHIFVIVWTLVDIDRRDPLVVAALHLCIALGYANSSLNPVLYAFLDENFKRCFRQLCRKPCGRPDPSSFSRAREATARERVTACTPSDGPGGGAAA
An asterisk follows results filed as active. Most compounds without a hit are left out; they make up all but 2.9% or so of the library.

O=S1(=O)CCSC[C@@H](CNCc2ccco2)N1 was read as GalR3 antag -4.
For Cc1nnc(NC(=O)c2nc(S(=O)(=O)Cc3ccccc3C)ncc2Cl)s1 the results were GalR3 antag -9, Calb FLC -2, MC4R barr agon 2, Efflux pump inh 0 and MC4R antagonist 22.
`Cc1ccc(NC(=O)CSc2ccccc2NC(=O)c2ccccc2)cc1Cl` gave GalR3 antag -6, Calb FLC 1, MC4R barr agon 13*, Efflux pump inh 0, MC4R antagonist 12, MC4R barr conf 8 and MOR DOR agonist 24*.
Screening CC1CCN(S(=O)(=O)N2CCC(C(=O)NCc3ccc(F)cc3Cl)CC2)CC1 returned H9c2 TAG inh -20, GalR3 antag -1, MC4R barr agon 1 and MC4R antagonist 10.
Screening COc1ccc(F)cc1-c1cc(NC=O)c2ncc(-c3cc(OC)c(OC)c(OC)c3)n2c1 returned H9c2 TAG inh 23, GalR3 antag -1, MC4R barr agon 3 and MC4R antagonist -61.
Screening Cc1ccc(-c2nn(-c3ccccc3)cc2CO)cc1 returned GalR3 antag -9, Calb FLC 0, MC4R barr agon 1, Efflux pump inh 0 and MC4R antagonist 1.
CCCC(=O)OCC(=O)Nc1ccccc1Sc1ccccc1 was read as GalR3 antag -11, Calb FLC 34, MC4R barr agon -1, Efflux pump inh 0 and MC4R antagonist 19.
Screening CSc1cc(-c2ccccc2)n(C)c(=O)c1C#N returned H9c2 TAG inh 5, GalR3 antag -4, Calb FLC 104*, MC4R barr agon 12*, Efflux pump inh 0, MC4R antagonist -4, MC4R barr conf 1 and MOR DOR agonist 3.
`CCNC(=S)N/N=C/c1c(C)nn(-c2cccc(Cl)c2)c1Cl` gave GalR3 antag -4, Calb FLC 3, MC4R barr agon 21*, Efflux pump inh 0, MC4R antagonist 9, MC4R barr conf 2 and MOR DOR agonist 9.
Screening O=C1CCCCC(=O)[C@H](OC(=O)c2ccccc2)C[C@H](c2ccccc2)O1 returned GalR3 antag -7.
`Clc1ccc(/C=C\c2nccc3c2[nH]c2ccccc23)cc1` gave H9c2 TAG inh 22, GalR3 antag -2, Calb FLC 4, MC4R barr agon 14*, MC4R antagonist 8, MC4R barr conf 4 and MOR DOR agonist 11.
Screening COc1ccc(CC(N)c2csc(NC(=O)Nc3ccccc3Oc3ccccc3)n2)cc1 (stereo not given) returned H9c2 TAG inh 122, GalR3 antag -8, MC4R barr agon 12*, MC4R antagonist 9, MC4R barr conf 8 and MOR DOR agonist 21*.
Cc1cc(C)n(CC(O)Cn2c3ccc(Cl)cc3c3cc(Cl)ccc32)c(=O)n1 (stereo not given) was read as GalR3 antag -6, Calb FLC 10, MC4R barr agon 2, Efflux pump inh 0 and MC4R antagonist 5.
For CCOc1cccc(C=NNc2nc(=O)cc(C(=O)OC)s2)c1O the results were GalR3 antag -9.
Screening Cc1ccc(NCC(=O)N/N=C/c2cccc(Oc3ccccc3)c2)cc1 returned GalR3 antag -10, Calb FLC 2, MC4R barr agon 24*, Efflux pump inh 0, MC4R antagonist -1, MC4R barr conf 4 and MOR DOR agonist 3.
Screening COc1ccc(C(=O)c2[nH]c(N)c(C(=O)NCCc3c[nH]c4ccccc34)c2-c2ccc(Cl)c(F)c2)cc1 returned GalR3 antag -6.
Screening Cc1nc2c(c(=O)n1CCC1=CCCCC1)c1nc3ccccc3nc1n2/N=C/c1ccccc1 returned H9c2 TAG inh 29, Calb FLC -9, MC4R barr agon -2, Efflux pump inh 0 and MC4R antagonist 7.
Screening COc1ccc2ccccc2c1C=NN1CCCCC1 returned H9c2 TAG inh 3, GalR3 antag -2, MC4R barr agon 1 and MC4R antagonist -3.
COc1cc(/C=C/C(=O)OCC(=O)Nc2ccccc2Cl)cc(OC)c1OC was read as H9c2 TAG inh -13, GalR3 antag -3, Calb FLC 39, MC4R barr agon 15*, Efflux pump inh 1, MC4R antagonist 1, MC4R barr conf 4 and MOR DOR agonist 10.
Screening COc1cc(C(=O)COC(=O)c2ccc3c(c2)OCCO3)cc(OC)c1OC returned H9c2 TAG inh 12, GalR3 antag -9, MC4R barr agon 1 and MC4R antagonist -8.
Screening Cc1ccccc1OCC(O)CNC1CCC(NCC(O)COc2ccccc2C)CC1 (stereo not given) returned GalR3 antag -18, Calb FLC 10, MC4R barr agon 11*, Efflux pump inh 0, MC4R antagonist 6, MC4R barr conf 38* and MOR DOR agonist 35*.
Screening CC(C)OP(=O)(OC(C)C)C(Nc1ccc([N+](=O)[O-])cc1)c1cccc([N+](=O)[O-])c1 (stereo not given) returned H9c2 TAG inh 0, GalR3 antag -5, Calb FLC inconclusive, MC4R barr agon -3, Efflux pump inh 0 and MC4R antagonist 5.
For CN(C)CCCN(C(=O)c1cc2cc([N+](=O)[O-])ccc2s1)c1nc2cc3c(cc2s1)OCCO3 the results were H9c2 TAG inh 45, GalR3 antag -7, Calb FLC -20, MC4R barr agon 35*, Efflux pump inh 1, MC4R antagonist -5, MC4R barr conf 25* and MOR DOR agonist 17.
Screening Cc1cc(C)n(-c2nc3ccccc3nc2Nc2ccc3[nH]c(=O)[nH]c3c2)n1 returned GalR3 antag -3, Calb FLC 6, MC4R barr agon 19*, Efflux pump inh 0, MC4R antagonist 3, MC4R barr conf 9.6* and MOR DOR agonist 2.
